Results: ChEMBL document CHEMBL1138257, “Synthesis and biological evaluation of a fluorine-18 derivative of dasatinib” (J Med Chem, 2007)

Experiments:
[1] = molecular target: Ephrin type-A receptor 2 (Homo sapiens) (UniProt P29317); experiment: Inhibition of EphA2 at 10 nM
How it was run: (§1)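 Part of a 21-kinase inhibition panel, tested at a single inhibitor concentration of 10 nM.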

[2] = molecular target: T1, Tyrosine-protein kinase receptor TYRO3 (Homo sapiens) (UniProt Q06418); experiment: Inhibition of TYRO3 at 10 nM
T1 sequence (whole entry): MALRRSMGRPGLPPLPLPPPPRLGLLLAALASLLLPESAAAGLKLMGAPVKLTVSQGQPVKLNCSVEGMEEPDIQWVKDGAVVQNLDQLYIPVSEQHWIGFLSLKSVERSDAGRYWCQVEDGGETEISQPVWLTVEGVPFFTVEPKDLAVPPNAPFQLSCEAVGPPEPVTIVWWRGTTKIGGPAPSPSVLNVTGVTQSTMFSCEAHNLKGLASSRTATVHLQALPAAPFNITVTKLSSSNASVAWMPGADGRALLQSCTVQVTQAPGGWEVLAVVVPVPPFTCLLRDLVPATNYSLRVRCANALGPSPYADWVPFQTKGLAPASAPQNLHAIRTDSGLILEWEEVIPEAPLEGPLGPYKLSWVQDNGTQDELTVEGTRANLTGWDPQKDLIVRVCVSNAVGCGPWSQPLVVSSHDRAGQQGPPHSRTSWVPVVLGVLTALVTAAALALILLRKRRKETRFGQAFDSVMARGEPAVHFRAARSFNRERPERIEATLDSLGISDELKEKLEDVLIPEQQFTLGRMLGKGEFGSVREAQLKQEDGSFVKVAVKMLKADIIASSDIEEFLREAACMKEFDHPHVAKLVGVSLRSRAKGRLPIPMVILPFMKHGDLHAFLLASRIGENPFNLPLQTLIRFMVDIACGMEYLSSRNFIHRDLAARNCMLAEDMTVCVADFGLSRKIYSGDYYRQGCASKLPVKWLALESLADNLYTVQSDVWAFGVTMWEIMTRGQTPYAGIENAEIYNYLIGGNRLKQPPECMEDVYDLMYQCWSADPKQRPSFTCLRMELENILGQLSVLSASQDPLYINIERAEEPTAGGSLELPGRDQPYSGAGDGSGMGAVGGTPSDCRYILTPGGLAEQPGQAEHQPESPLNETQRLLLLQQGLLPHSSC
How it was run: (§2)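 Single-concentration test at 10 nM within a panel of 21 kinases.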

Mus musculus [3] = experiment: Toxicity in B6D2F1 mouse at 0.1 mg/kg, iv; assay type: organism-based; parameters: dose 0.1 mg/kg, route intravenous; settings: in vivo
[4] = molecular target: Platelet-derived growth factor receptor alpha (Homo sapiens) (UniProt P16234); experiment: Inhibition of PDGFRalpha at 10 nM; how it was run: as §1
[5] = molecular target: Tyrosine-protein kinase CSK (Homo sapiens) (UniProt P41240); experiment: Inhibition of CSK at 10 nM; how it was run: as §1
[6] = molecular target: Activated CDC42 kinase 1 (Homo sapiens) (UniProt Q07912); experiment: Inhibition of ACK at 10 nM; how it was run: as §2
cells [7] = settings: Homo sapiens
K562 = experiment: cells; settings: Homo sapiens
[8] = molecular target: Hepatocyte growth factor receptor (Homo sapiens) (UniProt P08581); experiment: Inhibition of Met kinase at 10 nM; how it was run: as §1
[9] = molecular target: T2, Ephrin type-B receptor 4 (Homo sapiens) (UniProt P54760); experiment: Inhibition of EphB4 at 10 nM; how it was run: as §1
T2 sequence (whole entry): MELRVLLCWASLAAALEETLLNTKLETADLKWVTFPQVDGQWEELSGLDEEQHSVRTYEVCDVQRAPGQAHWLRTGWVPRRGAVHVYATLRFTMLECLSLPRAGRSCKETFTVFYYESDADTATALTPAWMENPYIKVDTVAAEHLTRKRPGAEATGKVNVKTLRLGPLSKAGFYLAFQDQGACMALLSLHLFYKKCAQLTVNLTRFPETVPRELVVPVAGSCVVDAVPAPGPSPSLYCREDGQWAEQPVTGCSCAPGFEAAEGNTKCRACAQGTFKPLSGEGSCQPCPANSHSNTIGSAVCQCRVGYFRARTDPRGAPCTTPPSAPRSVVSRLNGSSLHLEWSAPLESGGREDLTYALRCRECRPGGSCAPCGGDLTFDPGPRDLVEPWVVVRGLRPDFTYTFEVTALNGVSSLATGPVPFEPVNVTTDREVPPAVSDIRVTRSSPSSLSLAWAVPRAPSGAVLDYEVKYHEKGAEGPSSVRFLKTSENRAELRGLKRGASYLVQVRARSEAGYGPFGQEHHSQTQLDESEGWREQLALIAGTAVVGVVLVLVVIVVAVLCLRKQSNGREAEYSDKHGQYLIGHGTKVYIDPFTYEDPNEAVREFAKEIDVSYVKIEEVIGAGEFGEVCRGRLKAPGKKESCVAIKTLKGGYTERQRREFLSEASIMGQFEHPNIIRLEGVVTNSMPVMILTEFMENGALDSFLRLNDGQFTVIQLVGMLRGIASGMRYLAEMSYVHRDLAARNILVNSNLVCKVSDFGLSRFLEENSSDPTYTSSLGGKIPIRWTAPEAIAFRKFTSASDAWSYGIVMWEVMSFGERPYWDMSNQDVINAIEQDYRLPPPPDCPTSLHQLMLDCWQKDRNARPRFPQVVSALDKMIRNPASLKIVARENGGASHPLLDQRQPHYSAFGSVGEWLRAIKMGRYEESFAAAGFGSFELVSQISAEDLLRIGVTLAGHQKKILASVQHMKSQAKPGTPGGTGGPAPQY

cells [10] = settings: Homo sapiens, M-07e
[11] = molecular target: Receptor-type tyrosine-protein kinase FLT3 (Homo sapiens) (UniProt P36888); experiment: Inhibition of FLT3; settings: concentration not given here
[12] = molecular target: Proto-oncogene tyrosine-protein kinase Src (Homo sapiens) (UniProt P12931); settings: 10 nM
[13] = molecular target: T3, Tyrosine-protein kinase Tec (Homo sapiens) (UniProt P42680); experiment: Inhibition of TEC at 10 nM; how it was run: as §1
T3 sequence (whole entry): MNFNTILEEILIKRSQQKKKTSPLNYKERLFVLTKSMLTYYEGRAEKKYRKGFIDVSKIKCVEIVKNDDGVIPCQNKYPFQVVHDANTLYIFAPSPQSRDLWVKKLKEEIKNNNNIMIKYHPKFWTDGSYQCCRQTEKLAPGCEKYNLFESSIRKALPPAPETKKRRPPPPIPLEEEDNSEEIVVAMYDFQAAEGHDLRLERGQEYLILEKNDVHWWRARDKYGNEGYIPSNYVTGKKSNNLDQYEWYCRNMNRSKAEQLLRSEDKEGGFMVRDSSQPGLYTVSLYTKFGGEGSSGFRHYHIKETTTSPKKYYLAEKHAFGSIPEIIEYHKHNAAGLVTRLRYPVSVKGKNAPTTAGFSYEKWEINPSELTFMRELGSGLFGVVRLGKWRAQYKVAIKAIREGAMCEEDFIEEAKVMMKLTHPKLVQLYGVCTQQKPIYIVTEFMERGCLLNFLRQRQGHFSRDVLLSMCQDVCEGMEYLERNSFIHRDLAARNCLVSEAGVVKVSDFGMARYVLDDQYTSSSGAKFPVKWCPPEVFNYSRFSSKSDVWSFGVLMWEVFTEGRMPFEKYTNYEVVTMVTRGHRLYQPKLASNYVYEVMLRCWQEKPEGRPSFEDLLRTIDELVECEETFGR

[14] = molecular target: T4, Tyrosine-protein kinase JAK3 (Homo sapiens) (UniProt P52333); experiment: Inhibition of JAK3 at 10 nM; how it was run: as §2
T4 sequence (whole entry): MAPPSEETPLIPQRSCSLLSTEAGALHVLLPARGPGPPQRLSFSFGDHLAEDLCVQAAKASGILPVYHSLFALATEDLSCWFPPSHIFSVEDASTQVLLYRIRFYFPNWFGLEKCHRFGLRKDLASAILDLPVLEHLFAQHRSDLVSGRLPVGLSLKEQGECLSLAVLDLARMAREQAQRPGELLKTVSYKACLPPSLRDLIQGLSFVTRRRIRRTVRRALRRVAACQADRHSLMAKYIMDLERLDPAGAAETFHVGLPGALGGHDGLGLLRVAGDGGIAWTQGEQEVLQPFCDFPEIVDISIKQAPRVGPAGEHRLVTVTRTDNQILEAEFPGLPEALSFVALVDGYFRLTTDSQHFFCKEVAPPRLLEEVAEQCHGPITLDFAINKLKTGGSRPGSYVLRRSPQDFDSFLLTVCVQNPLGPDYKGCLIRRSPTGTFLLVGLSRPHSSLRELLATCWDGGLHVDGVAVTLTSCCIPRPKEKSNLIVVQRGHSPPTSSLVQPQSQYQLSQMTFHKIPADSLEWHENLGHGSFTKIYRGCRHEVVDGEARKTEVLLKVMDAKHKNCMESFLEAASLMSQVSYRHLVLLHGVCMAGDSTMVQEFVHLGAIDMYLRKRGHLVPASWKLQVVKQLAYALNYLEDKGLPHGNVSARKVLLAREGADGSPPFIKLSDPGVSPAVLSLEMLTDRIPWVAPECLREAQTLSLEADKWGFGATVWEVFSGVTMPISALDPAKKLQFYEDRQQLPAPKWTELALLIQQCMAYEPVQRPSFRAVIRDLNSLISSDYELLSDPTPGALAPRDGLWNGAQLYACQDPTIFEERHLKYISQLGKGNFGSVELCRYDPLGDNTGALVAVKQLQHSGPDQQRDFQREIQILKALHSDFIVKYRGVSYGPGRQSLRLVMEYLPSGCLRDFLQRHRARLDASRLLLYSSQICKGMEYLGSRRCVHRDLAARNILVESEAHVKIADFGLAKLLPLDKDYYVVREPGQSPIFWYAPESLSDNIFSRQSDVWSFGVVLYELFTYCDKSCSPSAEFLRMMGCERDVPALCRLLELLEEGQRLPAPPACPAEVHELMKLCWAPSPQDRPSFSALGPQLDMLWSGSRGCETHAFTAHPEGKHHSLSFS

[15] = molecular target: Vascular endothelial growth factor receptor 2 (Homo sapiens) (UniProt P35968); experiment: Inhibition of KDR at 10 nM; how it was run: as §1
Mus musculus [16] = experiment: Biodistribution in tumor of human K562 cells xenografted iv dosed mouse; assay type: ADME, organism-based; settings: in vivo
How it was run: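 Three athymic mice carried subcutaneous K562 xenografts in the right shoulder. [18F] tracer (14 ± 1 MBq, 375 ± 25 µCi) was formulated in 5% BSA in saline, sterile filtered and given by tail vein. MicroPET imaging started 60 min post-injection with a 15 min exposure. Tumor uptake was expressed as % injected dose by region-of-interest analysis.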

Chain of Tyrosine-protein kinase CSK (Homo sapiens) (P41240 2-450 limits assumed): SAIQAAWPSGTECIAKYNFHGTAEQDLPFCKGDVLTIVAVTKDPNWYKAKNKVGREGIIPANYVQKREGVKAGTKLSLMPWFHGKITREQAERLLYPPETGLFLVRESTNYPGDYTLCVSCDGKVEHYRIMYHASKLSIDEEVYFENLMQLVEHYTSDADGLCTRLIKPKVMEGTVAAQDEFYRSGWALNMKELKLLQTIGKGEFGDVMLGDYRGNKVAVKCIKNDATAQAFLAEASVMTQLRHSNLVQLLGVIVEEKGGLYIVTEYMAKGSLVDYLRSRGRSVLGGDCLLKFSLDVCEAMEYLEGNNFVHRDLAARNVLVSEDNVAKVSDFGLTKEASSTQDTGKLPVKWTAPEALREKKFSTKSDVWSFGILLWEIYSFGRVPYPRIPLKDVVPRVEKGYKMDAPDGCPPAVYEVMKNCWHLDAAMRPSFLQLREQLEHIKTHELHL
Chain of Platelet-derived growth factor receptor alpha (Homo sapiens) (P16234 whole entry): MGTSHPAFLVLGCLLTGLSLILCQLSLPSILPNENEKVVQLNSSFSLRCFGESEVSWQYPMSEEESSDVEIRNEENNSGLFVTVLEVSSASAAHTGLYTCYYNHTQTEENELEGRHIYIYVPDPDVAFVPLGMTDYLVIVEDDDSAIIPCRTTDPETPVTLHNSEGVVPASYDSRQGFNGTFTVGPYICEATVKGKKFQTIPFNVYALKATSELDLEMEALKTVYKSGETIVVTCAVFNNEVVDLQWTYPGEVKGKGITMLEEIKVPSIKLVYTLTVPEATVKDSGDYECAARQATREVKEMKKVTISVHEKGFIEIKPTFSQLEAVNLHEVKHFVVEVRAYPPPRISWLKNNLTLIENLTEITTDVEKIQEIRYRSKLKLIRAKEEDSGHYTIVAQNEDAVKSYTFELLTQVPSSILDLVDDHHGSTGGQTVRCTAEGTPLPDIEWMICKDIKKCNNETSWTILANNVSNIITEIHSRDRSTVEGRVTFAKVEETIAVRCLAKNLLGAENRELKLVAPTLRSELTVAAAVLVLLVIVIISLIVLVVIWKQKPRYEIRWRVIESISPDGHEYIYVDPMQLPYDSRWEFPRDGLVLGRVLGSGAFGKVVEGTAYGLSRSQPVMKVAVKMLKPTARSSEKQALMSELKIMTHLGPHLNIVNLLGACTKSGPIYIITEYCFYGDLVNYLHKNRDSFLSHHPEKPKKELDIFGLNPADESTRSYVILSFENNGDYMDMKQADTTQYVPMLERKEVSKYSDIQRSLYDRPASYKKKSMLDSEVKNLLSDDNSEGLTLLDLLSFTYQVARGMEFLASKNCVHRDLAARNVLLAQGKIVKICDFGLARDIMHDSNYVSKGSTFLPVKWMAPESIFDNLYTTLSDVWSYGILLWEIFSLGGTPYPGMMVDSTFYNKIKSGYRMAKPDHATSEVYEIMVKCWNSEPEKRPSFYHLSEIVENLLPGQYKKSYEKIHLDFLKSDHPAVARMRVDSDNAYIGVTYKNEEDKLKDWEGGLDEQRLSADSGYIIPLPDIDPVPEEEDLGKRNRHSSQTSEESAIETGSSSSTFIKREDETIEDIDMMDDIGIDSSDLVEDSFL
Chain of Ephrin type-A receptor 2 (Homo sapiens) (P29317 whole entry): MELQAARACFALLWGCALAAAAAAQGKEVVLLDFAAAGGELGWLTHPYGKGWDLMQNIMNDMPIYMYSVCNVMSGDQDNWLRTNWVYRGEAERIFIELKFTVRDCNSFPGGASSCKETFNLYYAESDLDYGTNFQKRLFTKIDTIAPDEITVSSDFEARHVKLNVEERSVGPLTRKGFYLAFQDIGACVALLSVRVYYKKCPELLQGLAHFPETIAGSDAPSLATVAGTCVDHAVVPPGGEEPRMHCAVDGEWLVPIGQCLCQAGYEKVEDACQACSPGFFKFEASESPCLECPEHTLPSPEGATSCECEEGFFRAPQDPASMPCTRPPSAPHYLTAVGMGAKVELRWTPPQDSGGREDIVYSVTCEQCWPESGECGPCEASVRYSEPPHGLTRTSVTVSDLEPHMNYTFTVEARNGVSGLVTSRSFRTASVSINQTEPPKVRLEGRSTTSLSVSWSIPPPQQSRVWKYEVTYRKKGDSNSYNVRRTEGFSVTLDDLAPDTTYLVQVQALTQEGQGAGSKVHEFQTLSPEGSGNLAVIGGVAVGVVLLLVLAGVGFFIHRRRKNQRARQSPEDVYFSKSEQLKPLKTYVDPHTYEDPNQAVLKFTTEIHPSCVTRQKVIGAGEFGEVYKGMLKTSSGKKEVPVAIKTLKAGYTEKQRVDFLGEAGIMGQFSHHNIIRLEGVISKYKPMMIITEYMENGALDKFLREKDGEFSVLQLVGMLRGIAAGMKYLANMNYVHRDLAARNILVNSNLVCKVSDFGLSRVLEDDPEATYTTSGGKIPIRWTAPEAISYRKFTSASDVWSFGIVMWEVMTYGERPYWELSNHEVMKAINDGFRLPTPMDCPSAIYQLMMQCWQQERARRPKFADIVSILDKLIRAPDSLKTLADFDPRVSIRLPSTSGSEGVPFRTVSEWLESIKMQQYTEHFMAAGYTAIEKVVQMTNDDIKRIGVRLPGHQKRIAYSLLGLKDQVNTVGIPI
Chain of Activated CDC42 kinase 1 (Homo sapiens) (Q07912 whole entry, looked up): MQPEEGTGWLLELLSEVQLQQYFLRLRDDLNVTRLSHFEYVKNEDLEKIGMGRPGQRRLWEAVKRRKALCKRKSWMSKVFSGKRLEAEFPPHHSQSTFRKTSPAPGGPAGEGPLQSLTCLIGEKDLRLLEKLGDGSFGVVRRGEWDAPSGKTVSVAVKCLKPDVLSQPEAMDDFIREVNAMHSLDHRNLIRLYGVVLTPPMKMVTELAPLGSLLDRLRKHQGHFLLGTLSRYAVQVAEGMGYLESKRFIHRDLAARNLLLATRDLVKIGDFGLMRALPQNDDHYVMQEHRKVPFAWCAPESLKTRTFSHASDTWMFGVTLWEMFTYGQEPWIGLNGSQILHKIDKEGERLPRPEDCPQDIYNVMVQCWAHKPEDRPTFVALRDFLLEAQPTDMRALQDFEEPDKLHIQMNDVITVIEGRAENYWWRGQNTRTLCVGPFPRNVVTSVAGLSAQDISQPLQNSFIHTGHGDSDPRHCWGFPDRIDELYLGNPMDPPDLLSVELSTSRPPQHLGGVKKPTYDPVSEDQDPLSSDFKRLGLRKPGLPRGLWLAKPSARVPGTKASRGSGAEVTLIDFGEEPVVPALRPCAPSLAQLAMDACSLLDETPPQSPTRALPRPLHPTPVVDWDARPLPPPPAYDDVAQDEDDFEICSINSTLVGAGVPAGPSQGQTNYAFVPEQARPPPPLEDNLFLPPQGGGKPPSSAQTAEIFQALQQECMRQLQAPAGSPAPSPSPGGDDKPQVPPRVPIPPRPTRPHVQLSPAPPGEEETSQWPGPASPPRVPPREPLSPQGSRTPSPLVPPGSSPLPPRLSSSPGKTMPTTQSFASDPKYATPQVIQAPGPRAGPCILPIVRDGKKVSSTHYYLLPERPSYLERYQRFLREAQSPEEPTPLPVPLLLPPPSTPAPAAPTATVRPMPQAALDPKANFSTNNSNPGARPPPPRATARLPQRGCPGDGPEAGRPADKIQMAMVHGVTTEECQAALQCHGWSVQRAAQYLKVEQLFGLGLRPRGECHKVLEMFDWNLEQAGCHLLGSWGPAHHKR
Chain of Hepatocyte growth factor receptor (Homo sapiens) (P08581 whole entry): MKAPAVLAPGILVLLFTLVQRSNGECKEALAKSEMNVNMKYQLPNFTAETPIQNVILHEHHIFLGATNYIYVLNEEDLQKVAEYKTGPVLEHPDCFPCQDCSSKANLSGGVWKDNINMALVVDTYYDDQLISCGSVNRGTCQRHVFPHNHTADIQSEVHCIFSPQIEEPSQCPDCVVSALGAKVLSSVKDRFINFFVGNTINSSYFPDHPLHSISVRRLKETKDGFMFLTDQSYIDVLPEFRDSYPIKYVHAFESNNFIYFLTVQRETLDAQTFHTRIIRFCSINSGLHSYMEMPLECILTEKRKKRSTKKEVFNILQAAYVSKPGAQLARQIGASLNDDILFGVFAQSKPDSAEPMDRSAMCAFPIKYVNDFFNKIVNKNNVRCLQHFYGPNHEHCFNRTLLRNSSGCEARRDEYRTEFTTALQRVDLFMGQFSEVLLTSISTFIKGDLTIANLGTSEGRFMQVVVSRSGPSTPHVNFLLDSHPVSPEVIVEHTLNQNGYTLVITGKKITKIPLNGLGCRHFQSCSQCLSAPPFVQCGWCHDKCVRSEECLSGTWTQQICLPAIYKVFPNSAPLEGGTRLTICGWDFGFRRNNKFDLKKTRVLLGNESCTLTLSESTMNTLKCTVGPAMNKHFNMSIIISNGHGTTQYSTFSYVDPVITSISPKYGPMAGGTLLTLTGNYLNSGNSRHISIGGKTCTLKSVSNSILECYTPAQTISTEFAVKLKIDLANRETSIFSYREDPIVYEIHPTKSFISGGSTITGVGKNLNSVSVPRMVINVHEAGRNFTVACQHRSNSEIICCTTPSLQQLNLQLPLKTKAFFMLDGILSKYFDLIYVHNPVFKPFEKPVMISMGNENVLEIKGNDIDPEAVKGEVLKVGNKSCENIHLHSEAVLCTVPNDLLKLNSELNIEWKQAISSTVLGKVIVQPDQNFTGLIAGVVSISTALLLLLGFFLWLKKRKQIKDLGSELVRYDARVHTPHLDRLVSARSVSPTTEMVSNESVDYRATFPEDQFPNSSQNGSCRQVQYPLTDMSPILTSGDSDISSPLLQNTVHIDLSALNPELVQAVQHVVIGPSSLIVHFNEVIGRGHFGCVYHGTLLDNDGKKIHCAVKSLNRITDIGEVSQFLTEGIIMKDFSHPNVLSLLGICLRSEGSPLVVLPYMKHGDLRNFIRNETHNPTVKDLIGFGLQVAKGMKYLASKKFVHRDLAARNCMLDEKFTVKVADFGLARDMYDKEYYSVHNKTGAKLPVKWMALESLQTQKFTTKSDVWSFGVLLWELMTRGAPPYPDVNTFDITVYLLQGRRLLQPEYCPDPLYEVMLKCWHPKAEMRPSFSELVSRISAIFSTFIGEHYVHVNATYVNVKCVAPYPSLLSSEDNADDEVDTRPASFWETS

| IC50 (cells [7]) | IC50 (K562) | IC50 (cells [10]) | inhibition [14] | inhibition [15] | Drug uptake (Mus musculus [16]) | Compound | inhibition [1] | inhibition [2] | Activity (Mus musculus [3]) | inhibition [4] | inhibition [5] | inhibition [6] | inhibition [8] | inhibition [9] | inhibition [11] | inhibition [12] | inhibition [13] |
| --- | --- | --- | --- | --- | --- | --- | --- | --- | --- | --- | --- | --- | --- | --- | --- | --- | --- |
| 0.1 nM | 1.1 nM | 1.1 nM | 16% | -5.6% | – | Cc1nc(Nc2ncc(C(=O)Nc3c(C)cccc3Cl)s2)cc(N2CCN(CCF)CC2)n1 | 98.1% | 23.1% | Non-toxic | 86% | 95.2% | 83.1% | 7.2% | 97% | 0.3% | 97.5% | 98.1% |
| – | – | – | – | – | 1.1% | Cc1nc(Nc2ncc(C(=O)Nc3c(C)cccc3Cl)s2)cc(N2CCN(CC[18F])CC2)n1 | – | – | – | – | – | – | – | – | – | – | – |
| 0.07 nM | 1 nM | 1.2 nM | – | – | – | Cc1nc(Nc2ncc(C(=O)Nc3c(C)cccc3Cl)s2)cc(N2CCN(CCO)CC2)n1 [DASATINIB] | – | – | – | – | – | – | – | – | – | – | – |
| – | – | – | – | – | – | CN[C@@H]1C[C@H]2O[C@@](C)([C@@H]1OC)n1c3ccccc3c3c4c(c5c6ccccc6n2c5c31)C(=O)NC4 | 92.6% | 95.3% | – | 88.4% | 89.3% | 96.4% | 90% | 94.1% | 96.4% | 89.8% | 92.5% |
